Laboratory results from the M2OR odorant receptor database.

Legend:
Settings in all cases: stereoisomer not certain
UniProt Q8VG27 = target: T1, UniProt Q8VG27
T1 sequence (whole entry): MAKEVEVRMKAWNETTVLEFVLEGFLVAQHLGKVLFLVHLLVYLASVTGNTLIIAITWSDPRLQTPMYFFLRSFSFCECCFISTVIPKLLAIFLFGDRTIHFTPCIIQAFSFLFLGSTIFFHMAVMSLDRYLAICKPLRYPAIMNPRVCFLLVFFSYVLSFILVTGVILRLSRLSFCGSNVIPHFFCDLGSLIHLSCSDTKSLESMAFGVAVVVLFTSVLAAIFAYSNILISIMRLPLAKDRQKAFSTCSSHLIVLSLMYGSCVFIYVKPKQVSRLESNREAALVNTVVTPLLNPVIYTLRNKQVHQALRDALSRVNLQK
Outline: (§1)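 Assay methods differ from source to source, frequently being transient luciferase assays in mammalian cell lines. For each receptor–molecule pair, the label responsive (active) applies when the original authors judged the measured signal statistically different from baseline, and non-responsive (inactive) applies otherwise.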

UniProt Q8VG49 = target: T2, UniProt Q8VG49
T2 sequence (whole entry): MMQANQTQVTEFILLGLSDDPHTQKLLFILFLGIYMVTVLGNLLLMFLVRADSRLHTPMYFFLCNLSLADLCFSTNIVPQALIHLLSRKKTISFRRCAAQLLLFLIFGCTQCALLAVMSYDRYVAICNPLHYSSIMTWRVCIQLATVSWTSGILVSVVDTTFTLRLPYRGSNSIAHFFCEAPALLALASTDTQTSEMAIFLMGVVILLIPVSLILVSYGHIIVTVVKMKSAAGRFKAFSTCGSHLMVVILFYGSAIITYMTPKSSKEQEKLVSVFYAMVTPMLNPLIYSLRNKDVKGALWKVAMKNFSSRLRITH
Outline: as §1

UniProt Q8VG53 = target: T3, UniProt Q8VG53
T3 sequence (whole entry): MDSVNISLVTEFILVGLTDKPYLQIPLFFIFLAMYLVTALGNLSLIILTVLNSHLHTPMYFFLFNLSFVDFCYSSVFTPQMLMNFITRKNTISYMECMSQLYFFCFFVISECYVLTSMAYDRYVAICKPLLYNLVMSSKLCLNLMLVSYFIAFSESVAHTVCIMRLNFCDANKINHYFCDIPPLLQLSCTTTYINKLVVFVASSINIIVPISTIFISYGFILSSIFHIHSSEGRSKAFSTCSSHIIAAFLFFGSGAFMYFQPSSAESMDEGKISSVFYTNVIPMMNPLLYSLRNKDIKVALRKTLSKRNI
Outline: as §1

UniProt Q8VG64 = target: T4, UniProt Q8VG64
T4 sequence (whole entry): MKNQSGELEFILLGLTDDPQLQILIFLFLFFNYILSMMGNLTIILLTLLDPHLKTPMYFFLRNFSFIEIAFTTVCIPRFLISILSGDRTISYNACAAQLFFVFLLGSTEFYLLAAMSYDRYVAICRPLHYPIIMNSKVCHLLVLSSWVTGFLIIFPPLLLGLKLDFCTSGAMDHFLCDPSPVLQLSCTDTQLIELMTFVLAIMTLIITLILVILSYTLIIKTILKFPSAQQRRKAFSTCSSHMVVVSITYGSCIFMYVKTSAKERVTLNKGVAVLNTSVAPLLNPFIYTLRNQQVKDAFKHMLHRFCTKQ
Outline: as §1

UniProt Q8VG77 = target: T5, UniProt Q8VG77
T5 sequence (whole entry): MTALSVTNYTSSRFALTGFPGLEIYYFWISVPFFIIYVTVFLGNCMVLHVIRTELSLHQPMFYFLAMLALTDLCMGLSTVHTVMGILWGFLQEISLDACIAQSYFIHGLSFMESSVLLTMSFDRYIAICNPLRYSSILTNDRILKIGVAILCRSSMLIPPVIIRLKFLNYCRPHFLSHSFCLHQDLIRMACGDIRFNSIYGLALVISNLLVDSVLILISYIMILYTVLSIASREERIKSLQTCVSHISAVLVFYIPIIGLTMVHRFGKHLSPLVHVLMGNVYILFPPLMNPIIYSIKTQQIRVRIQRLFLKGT
Outline: as §1

UniProt Q8VG96 = target: T6, UniProt Q8VG96
T6 sequence (whole entry): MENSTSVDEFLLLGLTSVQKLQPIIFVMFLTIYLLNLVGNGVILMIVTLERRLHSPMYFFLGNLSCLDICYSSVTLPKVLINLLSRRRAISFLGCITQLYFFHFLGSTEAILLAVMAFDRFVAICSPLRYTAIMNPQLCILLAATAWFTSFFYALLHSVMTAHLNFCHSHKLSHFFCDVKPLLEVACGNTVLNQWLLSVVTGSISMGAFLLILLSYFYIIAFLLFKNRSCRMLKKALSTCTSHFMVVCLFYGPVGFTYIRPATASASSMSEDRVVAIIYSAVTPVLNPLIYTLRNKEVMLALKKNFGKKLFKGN
Outline: as §1

UniProt Q8VGB9 = target: T7, UniProt Q8VGB9
T7 sequence (whole entry): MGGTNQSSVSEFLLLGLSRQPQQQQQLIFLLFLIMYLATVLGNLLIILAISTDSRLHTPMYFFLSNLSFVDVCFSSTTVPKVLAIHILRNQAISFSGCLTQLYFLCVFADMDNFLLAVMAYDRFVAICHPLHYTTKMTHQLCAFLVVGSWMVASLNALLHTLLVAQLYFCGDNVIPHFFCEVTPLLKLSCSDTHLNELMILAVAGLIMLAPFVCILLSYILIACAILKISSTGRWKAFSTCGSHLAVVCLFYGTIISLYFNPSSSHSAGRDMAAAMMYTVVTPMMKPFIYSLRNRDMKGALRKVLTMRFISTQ
Outline: as §1

UniProt Q8VGC6 = target: T8, UniProt Q8VGC6
T8 sequence (whole entry): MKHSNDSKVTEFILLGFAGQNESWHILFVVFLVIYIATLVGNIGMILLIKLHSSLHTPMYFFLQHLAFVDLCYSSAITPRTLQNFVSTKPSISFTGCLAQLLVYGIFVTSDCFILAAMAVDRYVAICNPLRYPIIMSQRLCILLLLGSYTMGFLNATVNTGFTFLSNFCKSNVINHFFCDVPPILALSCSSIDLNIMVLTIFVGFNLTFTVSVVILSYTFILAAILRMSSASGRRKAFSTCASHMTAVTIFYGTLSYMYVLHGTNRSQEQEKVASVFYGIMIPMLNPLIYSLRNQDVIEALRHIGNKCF
Outline: as §1

UniProt Q8VGD7 = target: T9, UniProt Q8VGD7
T9 sequence (whole entry): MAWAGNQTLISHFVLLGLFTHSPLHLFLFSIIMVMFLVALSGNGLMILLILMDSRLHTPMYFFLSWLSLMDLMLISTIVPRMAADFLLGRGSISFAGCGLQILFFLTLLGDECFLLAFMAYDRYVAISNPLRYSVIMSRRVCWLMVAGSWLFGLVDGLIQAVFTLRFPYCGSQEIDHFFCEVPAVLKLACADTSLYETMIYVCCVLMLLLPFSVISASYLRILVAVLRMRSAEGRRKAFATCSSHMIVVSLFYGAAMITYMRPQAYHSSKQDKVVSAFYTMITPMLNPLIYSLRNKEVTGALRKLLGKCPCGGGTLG
Outline: as §1

UniProt Q8VGH1 = target: T10, UniProt Q8VGH1
T10 sequence (whole entry): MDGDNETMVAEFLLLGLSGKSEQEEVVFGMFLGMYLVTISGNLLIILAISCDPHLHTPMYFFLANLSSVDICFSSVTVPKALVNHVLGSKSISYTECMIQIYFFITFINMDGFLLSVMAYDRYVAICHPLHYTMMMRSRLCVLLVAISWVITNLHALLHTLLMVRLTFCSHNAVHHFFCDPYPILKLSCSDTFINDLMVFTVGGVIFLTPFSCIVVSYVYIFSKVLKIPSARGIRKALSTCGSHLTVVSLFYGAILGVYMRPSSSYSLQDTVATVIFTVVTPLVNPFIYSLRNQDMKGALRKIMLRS
Outline: as §1

UniProt Q8VGJ1 = target: T11, UniProt Q8VGJ1
T11 sequence (whole entry): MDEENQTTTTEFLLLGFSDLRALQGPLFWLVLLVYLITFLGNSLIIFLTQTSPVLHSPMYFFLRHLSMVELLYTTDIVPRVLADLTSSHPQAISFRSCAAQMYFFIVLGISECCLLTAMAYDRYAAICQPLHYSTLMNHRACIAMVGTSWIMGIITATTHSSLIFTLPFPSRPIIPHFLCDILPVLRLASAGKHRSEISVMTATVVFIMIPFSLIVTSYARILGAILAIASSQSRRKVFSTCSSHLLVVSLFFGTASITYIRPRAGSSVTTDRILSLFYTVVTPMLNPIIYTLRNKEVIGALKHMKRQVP
Outline: as §1

UniProt Q8VGJ3 = target: T12, UniProt Q8VGJ3
T12 sequence (whole entry): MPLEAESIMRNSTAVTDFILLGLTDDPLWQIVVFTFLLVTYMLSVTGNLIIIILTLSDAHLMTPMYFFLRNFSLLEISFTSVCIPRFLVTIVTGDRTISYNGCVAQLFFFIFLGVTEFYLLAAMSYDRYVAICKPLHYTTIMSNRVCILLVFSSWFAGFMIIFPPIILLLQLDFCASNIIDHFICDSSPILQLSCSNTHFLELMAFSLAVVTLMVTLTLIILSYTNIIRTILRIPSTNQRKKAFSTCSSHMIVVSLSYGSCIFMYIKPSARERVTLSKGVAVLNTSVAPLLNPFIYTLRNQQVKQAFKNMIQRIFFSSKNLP
Outline: as §1

UniProt Q8VGJ5 = target: T13, UniProt Q8VGJ5
T13 sequence (whole entry): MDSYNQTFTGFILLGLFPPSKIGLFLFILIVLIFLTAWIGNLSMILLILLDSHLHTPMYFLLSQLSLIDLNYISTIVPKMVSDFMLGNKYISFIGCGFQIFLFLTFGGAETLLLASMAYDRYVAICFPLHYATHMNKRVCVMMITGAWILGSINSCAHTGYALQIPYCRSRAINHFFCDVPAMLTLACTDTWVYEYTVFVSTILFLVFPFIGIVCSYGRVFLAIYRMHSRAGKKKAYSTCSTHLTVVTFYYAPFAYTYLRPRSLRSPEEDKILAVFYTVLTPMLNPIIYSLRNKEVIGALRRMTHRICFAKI
Outline: as §1

UniProt Q8VGL0 = target: T14, UniProt Q8VGL0
T14 sequence (whole entry): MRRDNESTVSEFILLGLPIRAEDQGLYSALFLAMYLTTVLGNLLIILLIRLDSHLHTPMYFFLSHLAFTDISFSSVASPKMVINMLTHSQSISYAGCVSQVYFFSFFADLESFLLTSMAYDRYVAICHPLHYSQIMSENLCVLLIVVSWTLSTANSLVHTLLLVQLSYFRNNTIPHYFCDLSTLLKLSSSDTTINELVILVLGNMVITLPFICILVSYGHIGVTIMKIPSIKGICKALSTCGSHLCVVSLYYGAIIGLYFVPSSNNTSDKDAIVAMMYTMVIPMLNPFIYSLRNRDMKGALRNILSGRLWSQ
Outline: as §1

UniProt Q8VGL7 = target: T15, UniProt Q8VGL7
T15 sequence (whole entry): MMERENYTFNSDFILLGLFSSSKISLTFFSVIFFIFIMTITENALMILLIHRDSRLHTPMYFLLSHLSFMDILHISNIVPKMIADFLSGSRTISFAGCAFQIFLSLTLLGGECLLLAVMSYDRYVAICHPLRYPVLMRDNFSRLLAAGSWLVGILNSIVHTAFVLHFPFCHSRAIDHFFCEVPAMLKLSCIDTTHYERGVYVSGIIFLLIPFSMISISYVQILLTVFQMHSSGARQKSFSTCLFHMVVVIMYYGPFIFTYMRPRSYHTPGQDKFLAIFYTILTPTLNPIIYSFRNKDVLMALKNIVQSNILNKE
Outline: as §1

| SMILES | odorant receptor agonist call (UniProt Q8VG27) | odorant receptor agonist call (UniProt Q8VG49) | odorant receptor agonist call (UniProt Q8VG53) | odorant receptor agonist call (UniProt Q8VG64) | odorant receptor agonist call (UniProt Q8VG77) | odorant receptor agonist call (UniProt Q8VG96) | odorant receptor agonist call (UniProt Q8VGB9) | odorant receptor agonist call (UniProt Q8VGC6) | odorant receptor agonist call (UniProt Q8VGD7) | odorant receptor agonist call (UniProt Q8VGH1) | odorant receptor agonist call (UniProt Q8VGJ1) | odorant receptor agonist call (UniProt Q8VGJ3) | odorant receptor agonist call (UniProt Q8VGJ5) | odorant receptor agonist call (UniProt Q8VGL0) | odorant receptor agonist call (UniProt Q8VGL7) |
| --- | --- | --- | --- | --- | --- | --- | --- | --- | --- | --- | --- | --- | --- | --- | --- |
| O=C(c1ccccc1)c1ccccc1 | inactive | inactive | inactive | inactive | inactive | inactive | inactive | inactive | inactive | inactive | active | inactive | inactive | inactive | inactive |
| CCCCCOC(=O)CCC | inactive |  | inactive | inactive |  |  | inactive | inactive |  |  |  | inactive |  | inactive |  |
| CC(=O)OCc1ccc2c(c1)OCO2 | inactive |  | inactive | inactive |  |  | inactive | active |  |  |  | inactive |  | inactive |  |
| CCCCCOC(=O)CC | inactive |  | inactive | inactive |  |  | inactive | inactive |  |  |  | inactive |  | inactive |  |
| CC=C(C)C=O | inactive |  | inactive | inactive |  |  | inactive | inactive |  |  |  | inactive |  | inactive |  |
| CC(C)=C1CCC(C)CC1=O (centres undefined) | inactive |  | inactive | inactive |  |  | inactive | inactive |  |  |  | inactive |  | inactive |  |
| CCCCCC=CCCC=O | inactive |  | inactive | inactive |  |  | inactive | inactive |  |  |  | inactive |  | inactive |  |
| CCCCCCCCCC=CC=O | inactive |  | inactive | inactive |  |  | inactive | inactive |  |  |  | inactive |  | inactive |  |
